The values below come from ChEMBL document CHEMBL1132576, “Tetrahydrobenzindoles: selective antagonists of the 5-HT7 receptor” (J Med Chem, 1999).

SMILES strings stand for the structures.

Test [1] concerns the target Serotonin 2 (5-HT2) receptor (Rattus norvegicus, UniProt P30994+P08909+P14842). Briefly: Compound was evaluated for its ability to displace [3H]ketanserin binding from […] rat cerebral cortex membranes 5-hydroxytryptamine 2 receptor. It counts as tissue-based. The essentials:
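Displacement of [³H]ketanserin from 5-HT2 sites in rat cerebral cortex membranes. Values reported as pKi, each the mean of at least two determinations, each within 0.2 log unit of the mean.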

The target of test [2] is 5-hydroxytryptamine receptor 7 (Homo sapiens, UniProt P34969). The test is described as follows: Compound was evaluated for its ability to displace [3H]5-CT binding from cloned human 5-hydroxytryptamine 7 receptor expressed in COS-7 cells. It counts as cell-based. The essentials: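 Radioligand displacement of [³H]5-CT from cloned human 5-HT7 receptor expressed in COS-7 cells. Values reported as pKi, each the mean of at least two determinations, each within 0.2 log unit of the mean.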

Test [3] concerns the target T1, 5-hydroxytryptamine receptor 1A (Homo sapiens, UniProt P08908).
T1 sequence (P08908 whole entry): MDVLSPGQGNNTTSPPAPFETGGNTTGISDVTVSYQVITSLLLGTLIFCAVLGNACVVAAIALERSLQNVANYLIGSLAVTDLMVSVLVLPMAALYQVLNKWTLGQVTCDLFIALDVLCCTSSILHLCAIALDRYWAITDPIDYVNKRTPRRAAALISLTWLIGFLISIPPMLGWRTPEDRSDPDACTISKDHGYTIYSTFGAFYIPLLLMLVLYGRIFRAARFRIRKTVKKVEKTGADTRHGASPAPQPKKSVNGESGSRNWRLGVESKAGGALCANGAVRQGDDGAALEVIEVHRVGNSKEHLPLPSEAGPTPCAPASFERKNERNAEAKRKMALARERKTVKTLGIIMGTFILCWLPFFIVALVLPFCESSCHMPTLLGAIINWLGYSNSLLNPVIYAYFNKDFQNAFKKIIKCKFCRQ
Briefly: Compound was evaluated for its ability to displace [3H]8-OH-DPAT binding from human 5-hydroxytryptamine 1A receptor in mammalian cells. It is filed as cell-based. The procedure, abridged: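 Radioligand displacement at human recombinant 5-HT1A receptor expressed in mammalian cells, labelled with [3H]8-OH-DPAT. Affinity reported as pKi, mean of at least two determinations, each within 0.2 log unit of the mean.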

Test [4] has as its target 5-hydroxytryptamine receptor 4 (Cavia porcellus, UniProt O70528). Briefly: Compound was evaluated for its ability to displace [3H]GR-113808 binding from 5-hydroxytryptamine 4 receptor in guinea pig striatum. The procedure, abridged: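 Competition binding in guinea-pig striatum using [3H]GR-113808 at 5-HT4 sites. pKi is the mean of at least two determinations, each within 0.2 log unit of the mean.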

Test [5] addresses 5-hydroxytryptamine receptor 6 (Homo sapiens, UniProt P50406). Briefly: Compound was evaluated for its ability to displace [3H]LSD binding from human recombinant 5-hydroxytryptamine 6 receptor. The essentials:
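Displacement of [3H]LSD from human recombinant 5-HT6 receptor expressed in mammalian cells. pKi is the mean of at least two determinations, each lying within 0.2 log unit of the mean.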

Test [6] deals with D(2) dopamine receptor (Rattus norvegicus, UniProt P61169). Briefly: Compound was evaluated for its ability to displace [3H]spiperone binding from Dopamine receptor D2 in rat striatum. The procedure, abridged:
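Dopamine D2 binding was run in rat striatum with [3H]spiperone as radioligand. Values are pKi, mean of at least two determinations, each within 0.2 log unit of the mean.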

Sequence of 5-hydroxytryptamine receptor 7 (P34969 whole entry): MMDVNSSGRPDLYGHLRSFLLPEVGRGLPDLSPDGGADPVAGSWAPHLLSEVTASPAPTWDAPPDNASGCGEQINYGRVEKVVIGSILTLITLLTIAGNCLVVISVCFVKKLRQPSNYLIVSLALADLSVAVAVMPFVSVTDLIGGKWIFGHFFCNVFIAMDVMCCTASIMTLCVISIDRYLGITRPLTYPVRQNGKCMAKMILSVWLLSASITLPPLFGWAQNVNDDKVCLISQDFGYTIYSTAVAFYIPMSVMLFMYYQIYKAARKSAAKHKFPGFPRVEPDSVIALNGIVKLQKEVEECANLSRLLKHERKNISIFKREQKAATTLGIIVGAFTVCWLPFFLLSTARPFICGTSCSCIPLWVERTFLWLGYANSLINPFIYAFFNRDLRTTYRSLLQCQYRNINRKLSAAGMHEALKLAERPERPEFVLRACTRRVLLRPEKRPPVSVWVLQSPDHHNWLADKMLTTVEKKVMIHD
Sequence of D(2) dopamine receptor (P61169 whole entry): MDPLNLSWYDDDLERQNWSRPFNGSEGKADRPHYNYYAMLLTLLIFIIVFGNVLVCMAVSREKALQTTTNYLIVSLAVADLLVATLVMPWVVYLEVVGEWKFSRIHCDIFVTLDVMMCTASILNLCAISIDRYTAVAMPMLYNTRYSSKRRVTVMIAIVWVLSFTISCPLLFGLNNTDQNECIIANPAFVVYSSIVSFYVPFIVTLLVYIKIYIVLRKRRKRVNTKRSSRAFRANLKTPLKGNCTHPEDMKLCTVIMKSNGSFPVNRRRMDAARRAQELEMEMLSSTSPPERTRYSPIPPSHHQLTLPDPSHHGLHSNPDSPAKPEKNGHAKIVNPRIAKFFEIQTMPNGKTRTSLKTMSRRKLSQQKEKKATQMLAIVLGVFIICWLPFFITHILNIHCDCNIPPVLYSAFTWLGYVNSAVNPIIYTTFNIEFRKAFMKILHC
Sequence of 5-hydroxytryptamine receptor 6 (P50406 whole entry): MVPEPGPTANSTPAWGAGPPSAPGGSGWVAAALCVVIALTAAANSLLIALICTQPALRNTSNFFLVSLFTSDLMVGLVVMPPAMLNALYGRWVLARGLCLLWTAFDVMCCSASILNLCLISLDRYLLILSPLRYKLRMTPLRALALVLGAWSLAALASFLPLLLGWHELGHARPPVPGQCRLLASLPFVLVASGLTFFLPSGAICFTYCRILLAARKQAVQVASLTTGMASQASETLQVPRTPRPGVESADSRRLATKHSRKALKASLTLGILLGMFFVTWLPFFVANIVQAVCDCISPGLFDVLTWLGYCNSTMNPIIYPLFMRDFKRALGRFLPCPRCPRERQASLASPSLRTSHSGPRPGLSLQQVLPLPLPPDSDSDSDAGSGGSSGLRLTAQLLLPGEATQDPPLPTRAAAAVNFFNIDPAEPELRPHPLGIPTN
Sequence of 5-hydroxytryptamine receptor 4 (O70528 whole entry): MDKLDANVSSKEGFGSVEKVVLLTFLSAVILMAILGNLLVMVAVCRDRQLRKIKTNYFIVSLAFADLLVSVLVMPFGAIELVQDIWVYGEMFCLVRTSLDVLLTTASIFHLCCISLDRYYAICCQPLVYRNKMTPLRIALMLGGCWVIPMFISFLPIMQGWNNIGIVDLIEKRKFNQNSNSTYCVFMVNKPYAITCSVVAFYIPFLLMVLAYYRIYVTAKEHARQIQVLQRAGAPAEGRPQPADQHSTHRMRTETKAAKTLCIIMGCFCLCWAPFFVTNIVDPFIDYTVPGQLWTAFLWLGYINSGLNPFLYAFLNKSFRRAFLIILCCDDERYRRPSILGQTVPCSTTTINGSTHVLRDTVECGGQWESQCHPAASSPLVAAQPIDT

As a reminder, the Ki is a measure of affinity in units of concentration, obtained from inhibition or displacement. In the case of `N#Cc1ccccc1N1CCN(CCCCC23CCCc4cccc(c42)NC3=O)CC1` (stereo not given), the “Log Ki” value in test [1] is -6.98. Besides, the affinity in test [2] corresponds to a Ki of 3.8 nM.

For the compound `O=C1Nc2cccc3c2C1(CCCCN1CCN(c2ccccn2)CC1)CCC3` (stereo not given), the “Log Ki” value in test [1] is -7.27. The compound further had a Ki in test [2] of 1.86 nM.

For the compound `O=C1Nc2cccc3c2C1(CCN1CCN(c2ccccc2)CC1)CCC3` (stereo not given), in test [1], the “Log Ki” value is recorded as -8.27. The inhibition constant (Ki) in test [2] is 102 nM.

As for `O=C1Nc2cccc3c2C1(CCCCN1CC=C(c2ccccc2)CC1)CCC3` (stereo not given), the Ki in test [3] was 170 nM; in test [4] it was greater than 1000 nM; in test [2] it was 2.14 nM; in test [5], 525 nM; in test [6], 105 nM. For the same compound, in test [1], the “Log Ki” value is on record as -7.01.

In the case of `O=C1Nc2cccc3c2C1(CCCCN1CCN(c2ccccc2)CC1)CCC3` (stereo not given), the “Log Ki” value in test [1] is -7.37. In addition, the affinity in test [2], expressed as Ki, was 3.31 nM.

Consider `O=C1Nc2cccc3c2C1(CCCN1CCN(c2ccccc2)CC1)CCC3` (stereo not given), for which, in test [1], the “Log Ki” value is recorded as -7.79. This compound gave an inhibitory constant (Ki) in test [2] of 5.25 nM.

With `COc1ccccc1N1CCN(CCCCC23CCCc4cccc(c42)NC3=O)CC1` (stereo not given), the “Log Ki” value in test [1] was -6.95. The Ki in test [2] was 5.13 nM.

As for `O=C1Nc2cccc3c2C1(CCCCN1CCN(C2CCCCC2)CC1)CCC3` (stereo not given), the Log Ki in test [1] was greater than -6. This compound also gave a Ki in test [2] greater than 1000 nM.
